Compound activity as filed in PubChem.
CHT inh = inhibitors of human choline transporter CHT. B-score at 10 µM. AID 488975. Q9GZV3. 0.86% of 310,000 active. CHT-expressing cells, membrane potential dye, choline response; active compounds read low;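 active = B-score over 3 SD under the library average, and starting fluorescence ratio not unusually high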;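 also: choline stimulus applied at its EC90 after an EC20 pre-addition; B-score computed on integrated fluorescence ratio after choline addition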
procasp3 activ = activates human procaspase-3 | P42574 | recombinant procaspase-3 D3A, Ac-DEVD-pNA absorbance 405 nm | activation, % at 8.5 µM | 0.11% of 330,000 active | AID 463141;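 active = activation above the mean of all tested compounds plus 3 SD, cut at about 21% in these data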
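Assay system: Autoprocessing-dead procaspase-3 D3A mutant enzyme; also added: Ac-DEVD-pNA; doses: one concentration, 8.5 µM nominal, 0.8% DMSO; times: 1 h compound preincubation, 2 h substrate hydrolysis at 25 °C; technique: 405 nm absorbance of p-nitroaniline, reads at 0 and 120 min; measure: % activation between DMSO and enzyme-spiked controls; repeats: single replicate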
procasp7 counter = activates human procaspase-7, counter-screen for procaspase-3 activators; recombinant procaspase-7, Ac-DEVD-pNA absorbance 405 nm; D23A/D198A/D206A triple mutant, cannot self-cleave; scale: DMSO 0, 5 µM enzyme 100; activation, % at 8.5 µM; 0.093% of 330,000 active; AID 463210;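 active = percent activation above the screen-wide mean plus 3 SD, cut at about 25% in these data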
Target sequence (P55210 whole entry D23A/D198A/D206A): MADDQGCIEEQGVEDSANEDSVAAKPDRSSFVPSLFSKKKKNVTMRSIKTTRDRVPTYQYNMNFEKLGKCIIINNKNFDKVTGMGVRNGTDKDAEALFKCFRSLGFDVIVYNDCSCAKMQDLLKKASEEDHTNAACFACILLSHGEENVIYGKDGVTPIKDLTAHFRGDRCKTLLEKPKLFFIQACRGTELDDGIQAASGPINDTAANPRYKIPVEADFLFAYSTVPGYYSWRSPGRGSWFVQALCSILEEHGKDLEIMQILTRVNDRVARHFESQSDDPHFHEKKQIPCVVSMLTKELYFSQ
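Material: Procaspase-7 triple mutant (PC-7 D3A) | Quantity: 2 µM procaspase-7 mutant as dispensed | Reagent: DEVD-pNA substrate | Times: 1 h preincubation, 2 h reaction | Technique: 405 nm absorbance of p-nitroaniline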
CHT PAM = allosteric activators of human choline transporter CHT; 0.49% of 310,000 active; CHT-expressing cells, membrane potential dye, choline EC20; active compounds read high; LV-AA mutant CHT in HEK293 cells; AID 488977; B-score at 10 µM;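 active = initial fluorescence not abnormally high and integrated response B-score, plate-corrected, over 3 SD above library mean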
CHT inh conf = confirmation of human choline transporter CHT inhibitors. CHT-expressing cells, choline membrane potential dye; LV-to-AA substituted CHT, HEK293 cells. CHT activity remaining % of control (active compounds read low), % at 10 µM. shares compounds with CHT inh. 70% of 2,400 active;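 active = choline transporter activity left, mean of duplicates at 10 µM, below buffer-only control mean minus 3 SD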;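 also: depolarization triggered by choline at its EC90 following an EC20 pre-addition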
HEK293 MPD ctr = CHT inhibitor counter-screen hit in parental HEK293 cells; shares compounds with CHT inh; membrane potential dye, choline response; active = decrease or increase beyond buffer ±3SD; 4% of 2,400 active; membrane potential ratio readout (active if shifted either direction beyond buffer ±3SD; no single direction) at 10 µM;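 also: parental cells lack the transporter so any hit is non-specific; ratio is peak minus trough fluorescence over baseline after EC90 choline challenge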
Numbers stand for hits; – = inactive; · = not tested or not shown. Shown are actives, neighbours in structure and some others; about 1.3% of the full set was active somewhere.

SMILES	CHT inh	procasp3 activ	procasp7 counter	CHT PAM	CHT inh conf	HEK293 MPD ctr
CCn1c(SCC(=O)c2ccccc2)nnc1-c1cccs1	-6.6	–	–	–	68%	–
Cc1cc(NS(=O)(=O)c2ccc(NC(=O)c3ccc(Cl)cc3Cl)cc2)no1	-9.38	–	–	–	12.5%	–
O=C(Nc1cccc(S(=O)(=O)NC2=NCCC2)c1)c1cc(Cl)ccc1[N+](=O)[O-]	-6.8	–	–	–	21%	–
O=[N+]([O-])c1cc(NS(=O)(=O)c2ccc(Cl)nc2)ccc1Cl	-6.2	–	–	–	42%	–
CC(C)(C)OC(=O)NCCCCCc1nnc(SCc2ccccc2F)o1	–	–	–	–	·	·
CC(C)c1ccc(N(C(=O)c2csnn2)C(C(=O)NC2CCCC2)c2cccnc2)cc1 (stereo not given)	–	–	–	–	·	·
Cc1onc(-c2ccccc2)c1C(=O)OCC(=O)N(CC(C)C)c1c(N)n(Cc2ccccc2)c(=O)[nH]c1=O	–	–	–	–	·	·
CC1CCCCC1NC(=O)c1ccc(S(=O)(=O)NCC2CCCO2)cc1 (stereo not given)	-12	–	–	–	11%	–
Cc1ccc2c(C(=O)CN3CCC(C(N)=O)CC3)c(C)[nH]c2c1	–	–	–	–	·	·
CN(C)CCn1c(=S)[nH]c2ccccc2c1=O	-7.9	–	–	–	28%	–
Cc1sc2ncn(CC(=O)N3CCC(C(N)=O)CC3)c(=O)c2c1S(=O)(=O)N1CCOCC1	–	–	–	–	·	·
CCCCCC(=O)Nc1ccc(C(=O)CN2C(=O)NC3(CCCCCC3)C2=O)cc1	–	–	–	–	·	·
C=CCN(CC=C)C(=O)CN1C(=O)NC(Cc2c[nH]c3ccccc23)C1=O (stereo not given)	–	–	–	–	·	·
CN1Cc2sc(N)c(C#N)c2CC1(C)C	-9	–	–	–	33%	–
COc1ccc(N2CC(NC(=O)c3ccc4ccccc4c3)CC2=O)cc1OC (stereo not given)	–	–	–	–	·	·
O=C1NC(=Nc2ccccc2Cl)S/C1=C\c1cccc([N+](=O)[O-])c1O	-5	–	–	–	38%	–
O=C(COc1ccccc1)N1CCN(c2nnc(-c3ccccc3)c3ccccc23)CC1	-5.2	–	–	–	–	–
COc1ccccc1NS(=O)(=O)c1ccc(C)c(C(=O)NCC(c2ccco2)N2CCCCC2)c1 (stereo not given)	-16	–	–	–	-4.8%	–
COc1ccccc1/C=C/C=N/NC(=O)c1cc(-c2ccc(C)o2)[nH]n1	-17	–	–	–	–	–
O=C(NNS(=O)(=O)c1ccc(F)cc1)c1ccc([N+](=O)[O-])cc1	–	–	–	–	·	·
Cc1ccc(S(=O)(=O)NCCC(=O)NC(C)CCc2ccccc2)cc1 (stereo not given)	-5.1	–	–	–	50%	–
CCOc1ccccc1/C=C/C(=O)NCC(=O)N1CCC(N(C)C2CCCCC2C)CC1 (stereo not given)	-5.5	–	–	–	11%	–
Nc1nnc(SCC(=O)NC2CCCCCC2)s1	–	–	–	–	·	·
COc1cc(C(CCN2CCCCC2)c2c(OC)cc(OC)c3c(-c4ccccc4)cc(=O)oc23)cc(OC)c1OC (stereo not given)	-8.1	–	–	–	44%	–
CCOc1cc(S(=O)(=O)NCCCN2CCOCC2)c(C)cc1C	–	·	·	–	·	·
SMILES	CHT inh	procasp3 activ	procasp7 counter	CHT PAM	CHT inh conf	HEK293 MPD ctr
Cc1ccc(S(=O)(=O)N(C)C)cc1NC(=O)COC(=O)C1CCN(S(=O)(=O)c2cccs2)CC1	–	–	–	–	·	·
Cc1ccccc1OCC(=O)Nc1ccc(S(=O)(=O)Nc2ccccn2)cc1	–	–	–	–	·	·
N#CCN1CCN(CCC(=O)Nc2ccc(OCc3ccccc3)cc2)CC1	–	–	–	–	–	–
Cn1c(CNC(=O)CCNC(=O)c2cccc(Br)c2)cc(=O)n(C)c1=O	–	–	–	–	·	·
CCCCNC(=S)N(C)/N=C/c1c(C)[nH]c2ccccc12	–	–	–	–	·	·
CC(C)OC(=O)c1c(NC(=O)C2CC=CCC2C(=O)O)sc2c1CCCCC2 (stereo not given)	-5.2	–	–	–	–	–
COc1cc(C(=O)NC2CC(C)(C)CC(C)(C)C2)ccc1OC1CCN(C(C)=O)CC1	-6.9	·	·	–	4.8%	–
O=C(Nc1cc(S(=O)(=O)N2CCOCC2)ccc1Cl)c1cc([N+](=O)[O-])ccc1Cl	·	–	–	·	·	·
Cc1cc2c(ncn2Cc2ccccc2)c([N+](=O)[O-])c1C	-5.3	–	–	–	51%	–
